This passage reports EC50 and Ki results from ChEMBL document CHEMBL1145968, “3-(alphaR)-alpha-((2S,5R)-4-allyl-2,5-dimethyl-1-piperazinyl)-3-hydroxybenzyl)-N-alkyl-N-arylbenzamides: potent, non-peptidic agonists of both the micro and delta opioid receptors” (J Med Chem, 2003).

For one experiment, the species on record is Cavia porcellus. Put plainly: Inhibition of the electrically induced muscle contractions was determined using the guinea pig ileum. It is filed as functional. Summed up:
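Intact ileum segments (about 3 cm) suspended under 1 g tension in modified Krebs buffer containing 1.20 mM MgSO4. Field-stimulated with square-wave pulses at 0.1 Hz, 0.5 ms, supramaximal voltage. Cumulative concentrations were each given time for maximal response before the next.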

For the next experiment, the species on record is Mus musculus. Briefly: Inhibition of the electrically induced muscle contractions was determined using the mouse vas deferens. It is filed as functional. Summed up: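 Vas deferens segments in Krebs buffer, placed between platinum electrodes with isometric force recording at 0.5 g resting tension. Stimulated with 400 ms trains (1 ms pulses, 10 Hz, supramaximal voltage). Cumulative concentrations were each allowed maximal effect before the next.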

Experiment [1] addresses Delta-type opioid receptor (Rattus norvegicus, UniProt P33533). Briefly: Binding affinity of compound evaluated for Opioid receptor delta 1 isolated from rat brain.

Structures are written as SMILES.

Sequence of Delta-type opioid receptor (P33533 whole entry): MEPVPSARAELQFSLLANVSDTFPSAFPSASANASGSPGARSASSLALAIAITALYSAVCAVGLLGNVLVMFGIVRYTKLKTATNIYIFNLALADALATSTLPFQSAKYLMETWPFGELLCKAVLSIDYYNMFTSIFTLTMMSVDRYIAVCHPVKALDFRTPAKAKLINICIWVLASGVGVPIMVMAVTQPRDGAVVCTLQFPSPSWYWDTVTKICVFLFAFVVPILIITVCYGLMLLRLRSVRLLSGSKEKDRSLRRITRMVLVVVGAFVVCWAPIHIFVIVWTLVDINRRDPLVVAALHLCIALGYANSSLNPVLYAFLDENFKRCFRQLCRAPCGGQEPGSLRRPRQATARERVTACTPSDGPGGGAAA

For the compound `C=CCN1C[C@H](C)N([C@@H](c2cccc(O)c2)c2cccc(C(=O)N(CCCC)c3ccccc3)c2)C[C@H]1C`, the EC50 is 41 nM in the experiment listed under Cavia porcellus (Cavia porcellus, Ileum) and 1.7 nM in the experiment filed under Mus musculus (Mus musculus).
`C=CCN1C[C@H](C)N([C@@H](c2cccc(O)c2)c2cccc(C(=O)N(C)c3ccc(Cl)cc3)c2)C[C@H]1C` showed a Ki in experiment [1] of 2.73 nM. Moreover, the concentration giving a half-maximal response (EC50) in the experiment listed under Cavia porcellus (Cavia porcellus, Ileum) came out at 4.9 nM; in the experiment listed under Mus musculus (Mus musculus), 2.6 nM.
On to `C=CCN1C[C@H](C)N([C@@H](c2cccc(O)c2)c2cccc(C(=O)N(C)c3ccccc3C(F)(F)F)c2)C[C@H]1C`, for which the EC50 in the experiment filed under Cavia porcellus (Cavia porcellus, Ileum) amounted to 5.6 nM; in the experiment filed under Mus musculus (Mus musculus), 0.95 nM.
The matching figures for `C=CCN1C[C@H](C)N([C@@H](c2cccc(O)c2)c2cccc(C(=O)N(C)CCc3ccccc3)c2)C[C@H]1C`: 6.6 nM and 0.34 nM.
Regarding `C=CCN1C[C@H](C)N([C@@H](c2cccc(O)c2)c2cccc(C(=O)N(C)c3ccccc3)c2)C[C@H]1C`, in experiment [1], the affinity, expressed as Ki, was 1.37 nM. The EC50 in the experiment listed under Cavia porcellus (Cavia porcellus, Ileum) is 59.5 nM; in the experiment filed under Mus musculus (Mus musculus), 1.7 nM.
For `C=CCN1C[C@H](C)N([C@@H](c2cccc(O)c2)c2cccc(C(=O)N(c3ccccc3)C3CC3)c2)C[C@H]1C`, in experiment [1], the Ki was found to be 1.92 nM. The EC50 in the experiment filed under Cavia porcellus (Cavia porcellus, Ileum) was 1.23 nM; in the experiment filed under Mus musculus (Mus musculus), 1.42 nM.
Take `C=CCN1C[C@H](C)N([C@@H](c2cccc(O)c2)c2cccc(C(=O)N(C)c3ccccc3F)c2)C[C@H]1C`: the EC50 in the experiment listed under Cavia porcellus (Cavia porcellus, Ileum) was found to be 4.1 nM; in the experiment listed under Mus musculus (Mus musculus) it was 0.69 nM.
As for `C=CCN1C[C@H](C)N([C@@H](c2cccc(O)c2)c2cccc(C(=O)N3CCCc4ccccc43)c2)C[C@H]1C`, the inhibitory constant (Ki) in experiment [1] is 1.18 nM. Further, the EC50 in the experiment filed under Cavia porcellus (Cavia porcellus, Ileum) turned out to be 11.5 nM; in the experiment filed under Mus musculus (Mus musculus) it was 1.05 nM.
The compound `C=CCN1C[C@H](C)N([C@@H](c2cccc(O)c2)c2cccc(C(=O)N(CCC)c3ccccc3)c2)C[C@H]1C` yielded an inhibitory constant (Ki) in experiment [1] of 1.26 nM. The concentration giving a half-maximal response (EC50) was determined as 18 nM in the experiment listed under Cavia porcellus (Cavia porcellus, Ileum) and 2.4 nM in the experiment listed under Mus musculus (Mus musculus).
Consider `C=CCN1C[C@H](C)N([C@@H](c2cccc(O)c2)c2cccc(C(=O)N(C)c3ccc([N+](=O)[O-])cc3)c2)C[C@H]1C`, for which the EC50 in the experiment listed under Cavia porcellus (Cavia porcellus, Ileum) was found to be 4.1 nM; in the experiment filed under Mus musculus (Mus musculus) it was 2.3 nM.
The like results for `C=CCN1C[C@H](C)N([C@H](c2cccc(O)c2)c2cccc(C(=O)N(C)c3ccccc3)c2)C[C@H]1C` were, in that order, 1.22 nM and 0.47 nM.
On to `C=CCN1C[C@H](C)N([C@@H](c2cccc(O)c2)c2cccc(C(=O)N(C)c3ccc(OC)cc3)c2)C[C@H]1C`, for which the Ki in experiment [1] was 2.01 nM. For the same compound, the EC50 in the experiment filed under Cavia porcellus (Cavia porcellus, Ileum) worked out at 1.1 nM; in the experiment filed under Mus musculus (Mus musculus), 0.36 nM.
With `C=CCN1C[C@H](C)N([C@@H](c2cccc(O)c2)c2cccc(C(=O)N(CC)c3ccc(F)cc3)c2)C[C@H]1C`, the EC50 worked out at 4 nM in the experiment listed under Cavia porcellus (Cavia porcellus, Ileum) and 1.4 nM in the experiment filed under Mus musculus (Mus musculus).
Regarding `C=CCN1C[C@H](C)N([C@H](c2cccc(O)c2)c2cccc(C(=O)N(CC)CC)c2)C[C@H]1C`, in experiment [1], the Ki is 2.1 nM. The EC50 in the experiment filed under Cavia porcellus (Cavia porcellus, Ileum) is 4.35 nM; in the experiment filed under Mus musculus (Mus musculus), 5.85 nM.
`C=CCN1C[C@H](C)N([C@@H](c2cccc(O)c2)c2cccc(C(=O)N(CCC)c3ccc(F)cc3)c2)C[C@H]1C`: in experiment [1], the Ki was determined as 2.75 nM. For the same compound, the EC50 in the experiment listed under Cavia porcellus (Cavia porcellus, Ileum) turned out to be 1050 nM; in the experiment listed under Mus musculus (Mus musculus), 0.68 nM.
The matching figures for `C=CCN1C[C@H](C)N([C@@H](c2cccc(O)c2)c2cccc(C(=O)N(CC)c3ccccc3)c2)C[C@H]1C`: 2.17 nM, 0.94 nM and 0.96 nM.
As for `C=CCN1C[C@H](C)N([C@@H](c2cccc(O)c2)c2cccc(C(=O)N(C)Cc3ccccc3)c2)C[C@H]1C`, the EC50 in the experiment filed under Cavia porcellus (Cavia porcellus, Ileum) turned out to be 6.07 nM; in the experiment listed under Mus musculus (Mus musculus) it was 5.6 nM.
In the case of `C=CCN1C[C@H](C)N([C@@H](c2cccc(O)c2)c2cccc(C(=O)N(C)c3ccc(F)cc3)c2)C[C@H]1C`, the Ki in experiment [1] was 1.4 nM. For the same compound, the EC50 in the experiment listed under Cavia porcellus (Cavia porcellus, Ileum) amounted to 0.67 nM; in the experiment filed under Mus musculus (Mus musculus), 1.1 nM.
The compound `C=CCN1C[C@H](C)N(C(c2ccc(C(=O)N(CC)CC)cc2)c2cccc(O)c2)C[C@H]1C` (single isomer, unassigned) returned a Ki in experiment [1] of 1.8 nM. For the same compound, the EC50 in the experiment listed under Cavia porcellus (Cavia porcellus, Ileum) came to 150 nM; in the experiment listed under Mus musculus (Mus musculus), 0.2 nM.
In turn, `C=CCN1C[C@H](C)N([C@@H](c2cccc(O)c2)c2cccc(C(=O)N(C)c3cccc(F)c3)c2)C[C@H]1C` (stereo in doubt; 24) showed a Ki in experiment [1] of 0.18 nM. Besides, the results for the EC50 in the experiment filed under Cavia porcellus and in the experiment filed under Mus musculus were 3.4 nM and 0.79 nM, respectively.
As to `C=CCN1C[C@H](C)N([C@@H](c2cccc(O)c2)c2cccc(C(=O)N(C)c3cccc(F)c3)c2)C[C@H]1C` (stereo in doubt; 32), the inhibition constant (Ki) in experiment [1] amounted to 11.4 nM. Also, the figures for the EC50 in the experiment filed under Cavia porcellus and in the experiment listed under Mus musculus were 1800 nM and 25.3 nM, respectively.

The term EC50 denotes the concentration needed to bring the measured effect to its halfway point. A high value points to a less potent agent. By Ki is commonly meant the dissociation constant of the complex between target and ligand, obtained from inhibition or displacement. Higher therefore signals weaker binding.
